# Measured values taken from ChEMBL document CHEMBL1817572, “New, potent, selective, and short-acting peptidic V1a receptor agonists” (J Med Chem, 2011).
# pEC50: −log10 of the molar value. Numbered stars: 1 amine (or outer) side, 2 acyl side, 3 side chain; on linkers, the order of the positions; unused ones are H or OH. Bridge positions count the residues as written; N and C are the ends. Square brackets hold non-standard residues; d marks the D form. Peptide text beside a SMILES is read from it. * marks the point of attachment. Orn(Me) = CN(CCC[C@H](N[*:1])C(=O)[*:2])[*:3]; Bta = N[C@@H](Cc1csc2ccccc12)C(=O)O; Orn = NCCC[C@H](N)C(=O)O; Dab = NCC[C@H](N)C(=O)O; Dap = NC[C@H](N)C(=O)O; N(Me)OMe = CON(C)*; NHCH2CH2OH = OCCN*; X2 = CC(O)CN*; X3 = OCCOCCN*; NHOH = ON*
# Assays:
# Vasopressin V1a receptor = Vasopressin V1a receptor (Homo sapiens, UniProt P37288); assay: Agonist activity at recombinant human vasopressin V1a receptor expressed in HEK293 cells by luciferase reporter gene assay; format: functional, cell-based; conditions: for pEC50: read-out: EC50; for EC50: read-out: pEC50 (converted)
# Vasopressin V1b receptor = target: T1, Vasopressin V1b receptor (Homo sapiens, UniProt P47901); assay: Agonist activity at recombinant human vasopressin V1b receptor expressed in Flp-In-293 cells by luciferase reporter gene assay; format: functional, cell-based; conditions: for pEC50: read-out: EC50
# T1 sequence (P47901 whole entry): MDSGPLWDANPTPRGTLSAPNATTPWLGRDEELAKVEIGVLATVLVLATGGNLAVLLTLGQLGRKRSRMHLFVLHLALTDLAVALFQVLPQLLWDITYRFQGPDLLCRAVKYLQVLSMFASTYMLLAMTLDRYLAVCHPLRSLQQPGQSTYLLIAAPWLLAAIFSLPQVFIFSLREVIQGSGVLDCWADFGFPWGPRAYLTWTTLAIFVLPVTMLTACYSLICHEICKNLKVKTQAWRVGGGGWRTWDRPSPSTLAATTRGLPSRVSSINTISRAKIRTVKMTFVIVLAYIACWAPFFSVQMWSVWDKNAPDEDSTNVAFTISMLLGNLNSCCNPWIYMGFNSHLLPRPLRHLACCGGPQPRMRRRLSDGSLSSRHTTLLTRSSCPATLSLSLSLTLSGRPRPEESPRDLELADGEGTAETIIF
# Outline: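 Reporter gene assays in HEK293 cells transiently cotransfected with V1a (human or rat) or human V2 receptor vector plus NFAT-luciferase (V1a) or CRE-luciferase (V2) reporter; V1b in Flp-In-293 stably expressing receptor, OT in CHO-K1 stably expressing receptor, both transiently transfected with NFAT-luciferase. Two days post-transfection, peptides added for 5 h at 37 °C, lysis with luciferin, luminescence read.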
# Oxytocin receptor = target: T2, Oxytocin receptor (Homo sapiens, UniProt P30559); assay: Agonist activity at human OT receptor expressed in CHO-K1 cells by luciferase reporter gene assay; format: functional, cell-based; conditions: for pEC50: read-out: EC50; for EC50: read-out: pEC50 (converted)
# T2 sequence (P30559 whole entry): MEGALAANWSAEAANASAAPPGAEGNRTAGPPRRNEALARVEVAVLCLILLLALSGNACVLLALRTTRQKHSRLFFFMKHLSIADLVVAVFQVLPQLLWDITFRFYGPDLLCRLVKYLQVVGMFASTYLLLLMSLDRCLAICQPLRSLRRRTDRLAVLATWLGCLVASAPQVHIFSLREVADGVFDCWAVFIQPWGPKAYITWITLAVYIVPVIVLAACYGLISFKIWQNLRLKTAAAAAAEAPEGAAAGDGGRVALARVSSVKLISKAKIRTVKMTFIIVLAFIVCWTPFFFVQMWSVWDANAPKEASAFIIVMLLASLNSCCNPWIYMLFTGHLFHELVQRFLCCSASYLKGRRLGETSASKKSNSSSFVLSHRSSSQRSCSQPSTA
# Vasopressin V2 receptor = Vasopressin V2 receptor (Homo sapiens, UniProt P30518); assay: Agonist activity at recombinant human vasopressin V2 receptor expressed in HEK293 cells by luciferase reporter gene assay; format: functional, cell-based; conditions: for pEC50: read-out: EC50; for EC50: read-out: pEC50 (converted)
# Homo sapiens [1] = species: Homo sapiens; assay: Selectivity ratio of EC50 for human vasopressin V1b receptor to EC50 for human vasopressin V1a receptor
# [2] = target: Vasopressin V1a/V2 (Homo sapiens) (UniProt P30518+P37288); assay: Selectivity ratio of EC50 for human vasopressin V2 receptor to EC50 for human vasopressin V1a receptor
# Homo sapiens [3] = species: Homo sapiens; assay: Selectivity ratio of EC50 for human oxytocin receptor to EC50 for human vasopressin V1a receptor
# Sequence of Vasopressin V1a/V2 (Homo sapiens) (P30518 whole entry, looked up): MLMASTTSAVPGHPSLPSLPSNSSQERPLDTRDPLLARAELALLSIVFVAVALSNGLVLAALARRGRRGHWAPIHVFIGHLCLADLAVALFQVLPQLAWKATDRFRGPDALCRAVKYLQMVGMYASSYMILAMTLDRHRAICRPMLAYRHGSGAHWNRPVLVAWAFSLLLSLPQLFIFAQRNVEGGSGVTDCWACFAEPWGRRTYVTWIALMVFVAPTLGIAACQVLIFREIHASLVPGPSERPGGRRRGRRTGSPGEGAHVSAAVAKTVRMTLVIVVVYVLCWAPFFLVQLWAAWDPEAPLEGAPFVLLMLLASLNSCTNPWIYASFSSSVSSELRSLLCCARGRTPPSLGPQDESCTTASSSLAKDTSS
# Sequence of Vasopressin V1a/V2 (Homo sapiens) (P37288 whole entry, looked up): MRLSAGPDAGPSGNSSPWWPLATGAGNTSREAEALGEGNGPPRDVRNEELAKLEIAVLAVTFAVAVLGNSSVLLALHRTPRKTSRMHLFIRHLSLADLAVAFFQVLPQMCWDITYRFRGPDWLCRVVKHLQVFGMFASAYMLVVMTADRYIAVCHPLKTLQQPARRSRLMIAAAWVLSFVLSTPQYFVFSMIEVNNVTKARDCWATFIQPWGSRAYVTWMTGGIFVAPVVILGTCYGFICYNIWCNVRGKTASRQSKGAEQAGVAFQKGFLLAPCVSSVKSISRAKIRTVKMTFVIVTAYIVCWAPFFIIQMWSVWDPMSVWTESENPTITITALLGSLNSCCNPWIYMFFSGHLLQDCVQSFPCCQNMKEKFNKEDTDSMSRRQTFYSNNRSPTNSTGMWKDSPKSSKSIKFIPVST
# Sequence of Vasopressin V2 receptor (P30518 whole entry): as the sequence (P30518 whole entry, looked up) above
# Sequence of Vasopressin V1a receptor (P37288 whole entry): as the sequence (P37288 whole entry, looked up) above
pEC50 (Vasopressin V1a receptor),pEC50 (Vasopressin V1b receptor),pEC50 (Oxytocin receptor),pEC50 (Vasopressin V2 receptor; hek293),EC50 (Vasopressin V2 receptor),pEC50 (Vasopressin V1a receptor; hek293),EC50 (Vasopressin V1a receptor),pEC50 (Vasopressin V1b receptor; flp-in-293),EC50 (Vasopressin V1b receptor; read-out: pEC50 (converted)),pEC50 (Oxytocin receptor; cho-k1),EC50 (Oxytocin receptor),Ratio EC50 (Homo sapiens [1]),pEC50 (Vasopressin V2 receptor),Ratio EC50 [2],Ratio EC50 (Homo sapiens [3]),Compound
–,–,–,< 5.00,> 10 µM,< 6.00,> 1000 nM,< 5.00,> 10000 nM,< 5.00,> 10 µM,–,–,–,–,CC[C@H](C)[C@@H]1NC(=O)[C@H](C)NC(=O)[C@@H](N)CSSC[C@@H](C(=O)N2CCC[C@H]2C(=O)N[C@@H](CCN)C(=O)NCC(N)=O)NC(=O)[C@H](CC(N)=O)NC(=O)[C@H](CCC(N)=O)NC1=O (H-CAIQNCP[Dab]G-NH2; disulfide 1-6)
8.10,7.59,–,< 5.00,> 10 µM,–,–,–,–,< 5.00,> 10 µM,3.2,–,> 1200,> 1200,CC[C@H](C)[C@@H]1NC(=O)[C@H](Cc2ccccc2)NC(=O)[C@@H](N)CSSC[C@@H](C(=O)N2CCC[C@H]2C(=O)N[C@@H](CCCN)C(=O)NCC(N)=O)NC(=O)[C@H](CC(N)=O)NC(=O)[C@H](CC(=O)NCCO)NC1=O (H-CFID(NHCH2CH2OH)NCP[Orn]G-NH2; disulfide 1-6)
8.44,7.41,–,< 5.00,> 10 µM,–,–,–,–,< 5.00,> 10 µM,10,–,> 2700,> 2700,CC[C@H](C)[C@@H]1NC(=O)[C@H](Cc2ccccc2)NC(=O)[C@@H](N)CSSC[C@@H](C(=O)N2CCC[C@H]2C(=O)N[C@@H](CCCN)C(=O)NCC(N)=O)NC(=O)[C@H](CC(N)=O)NC(=O)[C@H](CC(=O)NC)NC1=O (H-CFID(NHMe)NCP[Orn]G-NH2; disulfide 1-6)
8.39,7.25,–,–,–,–,–,–,–,< 5.00,> 10 µM,13,5.59,630,> 2400,CC[C@H](C)[C@@H]1NC(=O)[C@H](Cc2ccccc2)NC(=O)[C@@H](N)CSSC[C@@H](C(=O)N2CCC[C@H]2C(=O)N[C@@H](CCCN)C(=O)NCC(N)=O)NC(=O)[C@H](CC(N)=O)NC(=O)[C@H](CC(=O)NO)NC1=O (H-CFID(NHOH)NCP[Orn]G-NH2; disulfide 1-6)
8.28,7.55,–,< 5.00,> 10 µM,–,–,–,–,< 5.00,> 10 µM,5.3,–,> 1900,> 1900,CC[C@H](C)[C@@H]1NC(=O)[C@H](Cc2ccccc2)NC(=O)[C@@H](N)CSSC[C@@H](C(=O)N2CCC[C@H]2C(=O)N[C@@H](CCCN)C(=O)NCC(N)=O)NC(=O)[C@H](CC(N)=O)NC(=O)[C@H](CC(=O)NCC(C)O)NC1=O (stereo not given in full) (H-CFID(X2)NCP[Orn]G-NH2; disulfide 1-6)
8.22,7.23,< 5.00,–,–,–,–,–,–,–,0.174 µM,9.8,6.68,35,> 1600,CC[C@H](C)[C@@H]1NC(=O)[C@H](Cc2ccccc2)NC(=O)[C@@H](N)CSSC[C@@H](C(=O)N2CCC[C@H]2C(=O)N[C@@H](CCCN)C(=O)NCC(N)=O)NC(=O)[C@H](CC(N)=O)NC(=O)[C@H](CCC(=O)NC)NC1=O (H-CFIE(NHMe)NCP[Orn]G-NH2; disulfide 1-6)
7.92,7.15,–,–,–,–,–,–,–,< 5.00,> 10 µM,5.8,6.77,14,> 830,CC[C@H](C)[C@@H]1NC(=O)[C@H](Cc2ccccc2)NC(=O)[C@@H](N)CSSC[C@@H](C(=O)N2CCC[C@H]2C(=O)N[C@@H](CCCN)C(=O)NCC(N)=O)NC(=O)[C@H](CC(N)=O)NC(=O)[C@H](CCC(=O)NO)NC1=O (H-CFIE(NHOH)NCP[Orn]G-NH2; disulfide 1-6)
7.52,6.68,–,–,–,–,–,–,–,< 5.00,> 10 µM,7,6.14,24,> 330,CC[C@H](C)[C@@H]1NC(=O)[C@H](Cc2ccccc2)NC(=O)[C@@H](N)CSSC[C@@H](C(=O)N2CCC[C@H]2C(=O)N[C@@H](CN)C(=O)NCC(N)=O)NC(=O)[C@H](CC(N)=O)NC(=O)[C@H](CCC(N)=O)NC1=O (H-CFIQNCP[Dap]G-NH2; disulfide 1-6)

# Further lines, the compound ahead of its results:
Compound,pEC50 (Vasopressin V1a receptor),pEC50 (Vasopressin V1b receptor),pEC50 (Oxytocin receptor),pEC50 (Vasopressin V2 receptor; hek293),EC50 (Vasopressin V2 receptor),pEC50 (Vasopressin V1a receptor; hek293),EC50 (Vasopressin V1a receptor),pEC50 (Vasopressin V1b receptor; flp-in-293),EC50 (Vasopressin V1b receptor; read-out: pEC50 (converted)),pEC50 (Oxytocin receptor; cho-k1),EC50 (Oxytocin receptor),Ratio EC50 (Homo sapiens [1]),pEC50 (Vasopressin V2 receptor),Ratio EC50 [2],Ratio EC50 (Homo sapiens [3])
CC[C@H](C)[C@@H]1NC(=O)[C@H](Cc2ccc(O)cc2)NC(=O)[C@@H](N)CSSC[C@@H](C(=O)N2CCC[C@H]2C(=O)N[C@@H](CCCN)C(=O)NCC(N)=O)NC(=O)[C@H](CC(N)=O)NC(=O)[C@H](CCC(N)=O)NC1=O,9.64,7.25,8.48,–,–,–,–,–,–,–,–,–,–,–,–
NCCC[C@H](NC(=O)[C@@H]1CCCN1C(=O)[C@@H]1CSSC[C@H](N)C(=O)N[C@@H](Cc2ccccc2)C(=O)N[C@@H](Cc2ccccc2)C(=O)N[C@@H](CCC(N)=O)C(=O)N[C@@H](CC(N)=O)C(=O)N1)C(=O)NCC(N)=O (H-CFFQNCP[Orn]G-NH2; disulfide 1-6),9.85,7.82,–,–,–,–,–,–,–,< 5.00,> 10 µM,100,8.04,65,> 71000
CCNC(=O)C[C@@H]1NC(=O)[C@H]([C@@H](C)CC)NC(=O)[C@H](Cc2ccccc2)NC(=O)[C@@H](N)CSSC[C@@H](C(=O)N2CCC[C@H]2C(=O)N[C@@H](CCCN)C(=O)NCC(N)=O)NC(=O)[C@H](CC(N)=O)NC1=O (H-CFID(NHEt)NCP[Orn]G-NH2; disulfide 1-6),8.24,7.52,–,< 5.00,> 10 µM,–,–,–,–,< 5.00,> 10 µM,5.2,–,> 1700,> 1700
CC[C@H](C)[C@@H]1NC(=O)[C@H](Cc2ccccc2)NC(=O)[C@@H](N)CSSC[C@@H](C(=O)N2CCC[C@H]2C(=O)N[C@@H](CCCN)C(=O)NCC(N)=O)NC(=O)[C@H](CC(N)=O)NC(=O)[C@H](CC(=O)NCCOCCO)NC1=O (H-CFID(X3)NCP[Orn]G-NH2; disulfide 1-6),8.32,7.39,–,< 5.00,> 10 µM,–,–,–,–,< 5.00,> 10 µM,8.5,–,> 2000,> 2000
CC[C@H](C)[C@@H]1NC(=O)[C@H](Cc2ccccc2)NC(=O)[C@@H](N)CSSC[C@@H](C(=O)N2CCC[C@H]2C(=O)N[C@@H](CCCN)C(=O)NCC(N)=O)NC(=O)[C@H](CC(N)=O)NC(=O)[C@H](CCC(=O)N(C)OC)NC1=O (H-CFIE(N(Me)OMe)NCP[Orn]G-NH2; disulfide 1-6),7.16,6.27,–,–,–,–,–,–,–,< 5.00,> 10 µM,7.8,5.92,17,> 140
CC[C@H](C)[C@@H]1NC(=O)[C@H](Cc2ccccc2)NC(=O)[C@@H](N)CSSC[C@@H](C(=O)N2CCC[C@H]2C(=O)N[C@@H](CCCNC)C(=O)NCC(N)=O)NC(=O)[C@H](CC(N)=O)NC(=O)[C@H](CC(N)=O)NC1=O (H-CFINNCP[Orn(Me)]G-NH2; disulfide 1-6),8.62,7.19,–,< 5.00,> 10 µM,–,–,–,–,< 5.00,> 10 µM,27,–,> 4100,> 4100
CC[C@H](C)[C@@H]1NC(=O)[C@H](Cc2csc3ccccc23)NC(=O)[C@@H](N)CSSC[C@@H](C(=O)N2CCC[C@H]2C(=O)N[C@@H](CCN)C(=O)NCC(N)=O)NC(=O)[C@H](CC(N)=O)NC(=O)[C@H](CCC(N)=O)NC1=O (H-C[Bta]IQNCP[Dab]G-NH2; disulfide 1-6),–,6.44,–,< 5.00,> 10 µM,< 6.00,> 1000 nM,–,–,< 5.00,> 10 µM,–,–,–,–
